Measurements pooled from the literature.
Protocols differ between the studies behind these lines.
Target: NT-3 growth factor receptor (NTRK3, Homo sapiens, UniProt Q16288)

`C[C@@H]1CCN(C(=O)CC#N)C[C@@H]1N(C)c1ncnc2[nH]ccc12` has a remaining signal of 90% (cell-free assay; 0.5 µM).
`O=C(Nc1cnn(-c2csc(C(=O)NC3COC3)c2)c1)Nc1c(F)cccc1Cl` gave a remaining activity of 38.6% (enzyme activity, inhibitor; 5 µM).
`Cc1ccc(C(=O)Nc2ccc(CN3CCN(C)CC3)c(C(F)(F)F)c2)cc1C#Cc1cnc2cccnn12` gave a remaining signal of 26% (cell-free assay; 23.5 nM).
With `O=C(Nc1cccc(C(=O)Nc2ccc3[nH]ncc3c2)c1)Nc1ccccc1Cl` the inhibition was 27.4% (enzyme activity, inhibitor, FRET; 1 µM).
The activity vs control of `Cc1cc(NC(=O)c2cccc3cc(-c4cccc5[nH]nc(N)c45)ccc23)ccc1F` is reported as 90% (enzyme activity, inhibitor; 0.1 µM).
The remaining signal of `Clc1ccc(Nc2nnc(Cc3ccncc3)c3ccccc23)cc1` is reported as 92.7% (cell-free assay; 0.5 µM).
`NS(=O)(=O)c1cc(NC(=O)Cc2ccccc2)ccc1Oc1cccc(Cl)c1` gave a remaining binding of 87% (cell-free assay, competition with immobilised ligand; 1 µM).
`O=C(Nc1cnn(-c2csc(C(=O)NC3COC3)c2)c1)Nc1ccccc1Cl` gave a remaining activity of 64.3% (enzyme activity, inhibitor; 5 µM).
`CN(C)c1ncnc(-c2ccc3nc(Nc4cc(CN5CCN(C(=O)CC(F)(F)F)CC5)ccn4)[nH]c3c2)c1Cl` gave a remaining binding of 61% (cell-free assay, competition with immobilised ligand; 1 µM).
For `O=C(Nc1ccc(C(F)(F)F)cc1)Nc1cccc(C(=O)Nc2ccc3[nH]nc(-c4ccccc4)c3c2)c1`, the inhibition was 12.9% (enzyme activity, inhibitor, FRET; 1 µM).
`CS(=O)(=O)NCC[C@H](NC(=O)c1cncc2c1cnn2-c1ccc(F)cc1)c1ccnc(S(C)(=O)=O)c1` gave a remaining binding of 100% (cell-free assay, competition with immobilised ligand; 1 µM).
`CC(C)(C)c1nc(-c2cccc(NS(=O)(=O)c3c(F)cccc3F)c2F)c(-c2ccnc(N)n2)s1` gave a remaining activity of 93% (enzyme activity, inhibitor, radiometric; 1 µM).
`O=C(Nc1cccc(F)c1)Nc1cccc(C(=O)Nc2ccc3[nH]ncc3c2)c1` has an inhibition of 17% (enzyme activity, inhibitor, FRET; 1 µM).
The remaining signal of `O=C1NC(=O)c2cc(Nc3ccc(F)cc3)c(Nc3ccc(F)cc3)cc21` is reported as 95.6% (cell-free assay; 0.5 µM).
The inhibition of `O=C(Nc1cccc(C(=O)Nc2ccc3[nH]ncc3c2)c1)Nc1ccccc1F` is reported as 26.3% (enzyme activity, inhibitor, FRET; 1 µM).
For `N#CC1(c2ccccn2)CCN(Cc2cc(C(=O)N3CCCC3)c(=O)n3ccccc23)CC1`, the remaining binding was 100% (cell-free assay, competition with immobilised ligand; 1 µM).
The remaining signal of `Cc1ccc(Nc2nccc(N(C)c3ccc4c(C)n(C)nc4c3)n2)cc1S(N)(=O)=O` is reported as 87.8% (cell-free assay; 0.5 µM).
`O=C(Nc1ccc(I)cc1)Nc1cccc(C(=O)Nc2ccc3[nH]ncc3c2)c1` gave an inhibition of 14.6% (enzyme activity, inhibitor, FRET; 1 µM).
The remaining binding of `Cc1c[nH]c2nccc(Oc3c(F)cc(Nc4cc(Cl)nc(N)n4)cc3F)c12` is reported as 86% (cell-free assay, competition with immobilised ligand; 0.1 µM).
For `O=C(Nc1ccc(Cl)cc1)Nc1cccc(C(=O)Nc2ccc3[nH]ncc3c2)c1`, the inhibition was 15.4% (enzyme activity, inhibitor, FRET; 1 µM).
`CCCCN(CCCC)C(=O)CN1C[C@H](c2cc(OC)c3c(c2)OCO3)[C@@H](C(=O)O)[C@@H]1CC(C)(C)CCC` gave a remaining binding of 50.5% (cell-free assay, competition with immobilised ligand; 1 µM).
`O=C(Nc1cccc(C(=O)Nc2ccc3[nH]ncc3c2)c1)Nc1cccc(C(F)(F)F)c1` has an inhibition of 26.6% (enzyme activity, inhibitor, FRET; 1 µM).
For `COc1cc(Cl)c(C(=O)N[C@@H](CN[C@H]2CC[C@@H](N)CC2)Cc2ccc(C#N)cc2)cc1-c1ccc(CN[C@H](C)c2ccc(C)cc2)o1`, the remaining activity was 96% (enzyme activity, inhibitor; 1 µM).
For `CN1CCN(c2ccc(C(=O)Nc3n[nH]c4ccc(Cc5cc(F)cc(F)c5)cc34)c(NC3CCOCC3)c2)CC1`, the inhibition was 99.8% (enzyme activity, inhibitor, FRET; 1 µM).
`C[C@@]1(Cc2ccc(C#N)cc2)C(=O)N(c2cc(Cl)cc(Cl)c2)c2ncc(C(=O)NC3(c4nc(C5CCC5)no4)CC3)n21` has a remaining binding of 100% (cell-free assay, competition with immobilised ligand; 1 µM).
